Source: the RNAGym collection of RNA variant scans (doi:10.1101/gad.245936.114)
Variants at the floor of the assay were thinned out.

B1: tRNA (parent)
chain: CUCUCGGUAGCCAAGUUGGUUUAAGGCGCAAGACUUUAAUUUAUCACUACGAAAUCUUGAGAUCGGGCGUUCGACUCGCCCCCGGGAGAUUUUUUCCUCGAGCAA

Variants of: B1
Experiment: nonsense suppression (GFP-seq) (ratio to wild type); higher = more function; SUP4oc tRNA, yeast GFP reporter sort-seq
Procedure, shortened: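 Yeast were grown in raffinose/galactose medium with 80 mg/L adenine, each strain bearing a genome-integrated ochre-suppressor tRNA variant from a ~3% random-mutation library, a galactose-driven GFP ochre reporter, and RFP. After sorting into GFP/RFP bins, every bin was sequenced on an Illumina platform at phred ≥30. The GFPSEQ value, a measure of nonsense suppression, is the weighted bin median GFP/RFP relative to the unmutated parent tRNA, using each variant's estimated cell share per bin as the weight. Only variants with ≥100 reads and ≥30 cells were included.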
For C1U U2C A54C G61U U76A, the nonsense suppression was no more than 0.026. With U2A C68U the nonsense suppression was 0.18. In the case of C1G U8C U55G G69C, the nonsense suppression is reported as no more than 0.026. Work on C1U G19U G28C U57C G84A yielded a nonsense suppression of no more than 0.026. C1U A14G A31G U58G gave a nonsense suppression of no more than 0.026. For C1G U20G A23U C27A U76A G88U, the nonsense suppression was no more than 0.026. For C1U A9U A24C A30U A33G, the nonsense suppression was no more than 0.026. C1U G18A U21G C27U showed a nonsense suppression of no more than 0.026. Variant C1A G18C has a nonsense suppression of no more than 0.026. For U2A G84A A89G, the nonsense suppression was no more than 0.026. In the case of U2A A30U, the nonsense suppression is reported as 0.031. Work on C1A A23C C77A yielded a nonsense suppression of no more than 0.026. In the case of C1G A9G C11A U21A A30C G78A, the nonsense suppression is reported as no more than 0.026. Work on C1A C12G U58A yielded a nonsense suppression of no more than 0.026. U2A A24G G25A showed a nonsense suppression of no more than 0.026. In the case of C1U U17C C81G, the nonsense suppression is reported as no more than 0.026. U2A A31U A33G U58A showed a nonsense suppression of no more than 0.026. C1U C5U U22C U63C gave a nonsense suppression of no more than 0.026. For C1U U71G, the nonsense suppression was no more than 0.026. In the case of U2A C34U, the nonsense suppression is reported as no more than 0.026. U2C A14U U57C showed a nonsense suppression of no more than 0.026. With C1U C3U C64G G69U the nonsense suppression was no more than 0.026. Work on C1U G78A yielded a nonsense suppression of 0.0525. For C1A G10U G61A A62C G73C, the nonsense suppression was no more than 0.026. Work on C1A U4G C27U yielded a nonsense suppression of no more than 0.026. Work on U2A C12A yielded a nonsense suppression of no more than 0.026. With U2A U4A G7A the nonsense suppression was no more than 0.026. C1G G25A U35C gave a nonsense suppression of no more than 0.026. Variant U2A C81U has a nonsense suppression of 0.0376. C1G G25A G65A C83G showed a nonsense suppression of no more than 0.026. For C1U C3G G86A, the nonsense suppression was no more than 0.026. In the case of C1G U16A, the nonsense suppression is reported as 0.777. C1A C81G gave a nonsense suppression of no more than 0.026. For C1A C81U, the nonsense suppression was 0.045. C1A U35G showed a nonsense suppression of no more than 0.026. With C1A C5U U17A U55A the nonsense suppression was no more than 0.026. Work on C1U C3A U8A U17C yielded a nonsense suppression of no more than 0.026. With U2A U22G C29A C34A the nonsense suppression was 0.221. For U2C A9C C75A, the nonsense suppression was 0.038. For U2A A31C A62C G78U A87U, the nonsense suppression was no more than 0.026. Variant C1A A9U C68G U76A C81A has a nonsense suppression of no more than 0.026. U2A A33G showed a nonsense suppression of no more than 0.026. With C1A G67C C72A the nonsense suppression was no more than 0.026. Variant C1A U17G U20G has a nonsense suppression of no more than 0.026. With C1G C27A U55G the nonsense suppression was no more than 0.026. U2C A13U C72A showed a nonsense suppression of no more than 0.026. For C1G G7A G66C A74C, the nonsense suppression was no more than 0.026. In the case of C1U U20A G73C, the nonsense suppression is reported as 0.722. Variant C1U G6C G10U U58C has a nonsense suppression of no more than 0.026. U2C gave a nonsense suppression of 0.185. In the case of U2A C3G C27G C29G A33U, the nonsense suppression is reported as no more than 0.026. With C1G A87G the nonsense suppression was no more than 0.026. Work on C1A G19C A31G A60U U71A C72G G84U yielded a nonsense suppression of no more than 0.026. Work on U2A C34A G78U G86U yielded a nonsense suppression of no more than 0.026. For C1G G10C C29U C34G A89G, the nonsense suppression was no more than 0.026. Work on C1A C5G yielded a nonsense suppression of no more than 0.026. With C1A U71C C77G the nonsense suppression was no more than 0.026. C1U C34U G85C gave a nonsense suppression of no more than 0.026. In the case of C1U G15C G26C, the nonsense suppression is reported as no more than 0.026. C1A C3A U8A G88A showed a nonsense suppression of no more than 0.026. In the case of U2A U55C, the nonsense suppression is reported as 0.0451. C1U U55G U58G gave a nonsense suppression of no more than 0.026. U2C A23G gave a nonsense suppression of 0.0274. U2A G65C showed a nonsense suppression of no more than 0.026. In the case of C1U A13C A30C C77U A89C, the nonsense suppression is reported as no more than 0.026. For C1U A23G C29U C64G, the nonsense suppression was no more than 0.026. C1U U17G showed a nonsense suppression of no more than 0.026. Variant U2A U63C G84U has a nonsense suppression of no more than 0.026. With C1A U4G C11U the nonsense suppression was no more than 0.026. For C1U G26U C34G, the nonsense suppression was no more than 0.026. In the case of C1U G69C G73C, the nonsense suppression is reported as no more than 0.026. With U2A A23C the nonsense suppression was no more than 0.026. For C1A G85U, the nonsense suppression was 0.03. C1A A30C gave a nonsense suppression of no more than 0.026. Variant C1U C12G has a nonsense suppression of 0.327. In the case of C1U C12U, the nonsense suppression is reported as no more than 0.026. With C1U C12A the nonsense suppression was no more than 0.026. U2A G86A gave a nonsense suppression of no more than 0.026. C1G A14U C77U showed a nonsense suppression of no more than 0.026. C1A A31U G84A G88A showed a nonsense suppression of no more than 0.026. Work on U2A U4G G18A yielded a nonsense suppression of no more than 0.026. C1U G7C G69C G85C showed a nonsense suppression of no more than 0.026. In the case of C1U U4A, the nonsense suppression is reported as 0.0473. In the case of C1G U8G U63C G73U, the nonsense suppression is reported as no more than 0.026. Work on C1G G6U G66U G73U yielded a nonsense suppression of no more than 0.026. For C1U G66A, the nonsense suppression was 0.254. With C1G G61A G78U A87C the nonsense suppression was no more than 0.026. Variant U2A C29A C56A A60U has a nonsense suppression of no more than 0.026. In the case of U2A A13C, the nonsense suppression is reported as no more than 0.026. U2A A13U showed a nonsense suppression of 0.0284. C1G U58C A62U G78U gave a nonsense suppression of no more than 0.026. C1U G26A showed a nonsense suppression of no more than 0.026. In the case of C1U U2G U20G C29A, the nonsense suppression is reported as no more than 0.026. Variant C1A U8A U55C A89U has a nonsense suppression of no more than 0.026. C1U G18A gave a nonsense suppression of no more than 0.026. U2A C34G G85C A89C gave a nonsense suppression of 0.25. For U2A U4C U16C, the nonsense suppression was 0.0971. Variant C1G C3G G25A C27U has a nonsense suppression of no more than 0.026. With C1A G86C the nonsense suppression was no more than 0.026. C1U G66U G86A showed a nonsense suppression of no more than 0.026. U2C A13U gave a nonsense suppression of 0.0357. C1G A24U G28A A74C C81A A89G showed a nonsense suppression of no more than 0.026. With U2A C27U A31G U57C the nonsense suppression was no more than 0.026. C1U G7U G15A U35A A62G showed a nonsense suppression of no more than 0.026. In the case of C1U G6A C64G, the nonsense suppression is reported as no more than 0.026. U2A C80U gave a nonsense suppression of 0.0354. For C1A C56G A62U C80G C82A, the nonsense suppression was no more than 0.026. In the case of U2A C29U, the nonsense suppression is reported as 0.0437. U2A U4A gave a nonsense suppression of 0.0323. Variant U2A U4G has a nonsense suppression of 0.203. For C1G C5G A31C G73A, the nonsense suppression was no more than 0.026. Variant U2A G32U C34U has a nonsense suppression of no more than 0.026. C1G U55C gave a nonsense suppression of 0.0398. Work on C1G G61A U76C yielded a nonsense suppression of 0.0371. Work on C1G A54C yielded a nonsense suppression of 0.0309. For U2A G15A G66C G85U, the nonsense suppression was no more than 0.026. Variant C1A G73A has a nonsense suppression of 0.112. C1U C3A C29A showed a nonsense suppression of no more than 0.026. C1A C5G A13G G18C A54U G65C gave a nonsense suppression of no more than 0.026. C1A U8G C12U A14C G85U gave a nonsense suppression of no more than 0.026. For C1G G73A, the nonsense suppression was 0.0631. In the case of C1A C80U, the nonsense suppression is reported as 0.0314. For C1G C64A, the nonsense suppression was no more than 0.026. U2A G61A showed a nonsense suppression of 0.0448. In the case of C1U U4G C5U A31G C81A, the nonsense suppression is reported as no more than 0.026. C1G A31U G88A gave a nonsense suppression of no more than 0.026. With C1A A54G U58C U71C the nonsense suppression was no more than 0.026. For C1A G26C, the nonsense suppression was no more than 0.026. Work on U2A A60G yielded a nonsense suppression of 0.0755. For C1A U2G G19A G32C A89G, the nonsense suppression was no more than 0.026. C1A A54G A62U gave a nonsense suppression of no more than 0.026. Variant C1G A33G U55C U71G G78C has a nonsense suppression of no more than 0.026. C1U G67C gave a nonsense suppression of no more than 0.026. Work on C1A A13U yielded a nonsense suppression of no more than 0.026. In the case of C1U C3U C12U, the nonsense suppression is reported as no more than 0.026. Work on C1G U20C yielded a nonsense suppression of 0.0266. For C1A U16A G88C, the nonsense suppression was no more than 0.026. In the case of C1G A54G U63G U70G, the nonsense suppression is reported as no more than 0.026. With C1U G85C A89C the nonsense suppression was no more than 0.026. With U2A G73A the nonsense suppression was 0.0508. C1U A9G gave a nonsense suppression of 0.0262. For C1U A14U, the nonsense suppression was no more than 0.026. Variant C1G A13U G25U G59C has a nonsense suppression of no more than 0.026. For C1U G26A G69U C79U, the nonsense suppression was no more than 0.026. In the case of C1A A62G A74C G84A, the nonsense suppression is reported as no more than 0.026. C1A A24C A60C U63G C72G C77G showed a nonsense suppression of no more than 0.026. In the case of C1U G32U U55A A62C G67C, the nonsense suppression is reported as no more than 0.026. C1A U2A U35C U70A showed a nonsense suppression of no more than 0.026. In the case of C1A G19U U55A, the nonsense suppression is reported as no more than 0.026. With C1U U2G G18U the nonsense suppression was no more than 0.026. For U2A C27U, the nonsense suppression was 0.0357. Variant C1U A62G C80A has a nonsense suppression of no more than 0.026. Variant C1U G26A U57C has a nonsense suppression of no more than 0.026. Work on C1G A9C G18U U71G yielded a nonsense suppression of no more than 0.026. With C1U A9U A13C C64U the nonsense suppression was no more than 0.026. With C1G C29A C34U the nonsense suppression was no more than 0.026. Work on C1U A54U G88A yielded a nonsense suppression of 0.209. C1A C3G U58A C68G gave a nonsense suppression of no more than 0.026. In the case of C1G U4G G78C, the nonsense suppression is reported as no more than 0.026. Variant C1U C56A U76C has a nonsense suppression of no more than 0.026. Work on U2A G19C yielded a nonsense suppression of no more than 0.026. Variant C1A A30G G85A has a nonsense suppression of 0.0742. Work on C1U U35A C77A G84U yielded a nonsense suppression of no more than 0.026. For C1U G7A, the nonsense suppression was no more than 0.026. Work on C1U U63C yielded a nonsense suppression of no more than 0.026. With C1A C11U C12U A14U A62U the nonsense suppression was no more than 0.026. C1A U21C G73A showed a nonsense suppression of no more than 0.026.
